87 compounds from PubChem BioAssay AID720543 (The Scripps Research Institute Molecular Screening Center, 2013) can be followed below.

The whole screen tested about 370,000 compounds, of which about 2,000 (0.54%) were called active. This is one part of a sample in which actives are shown more often than they occur. Values without a mark were called inactive.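 Rule for the calls: active = inhibition exceeding the mean over every tested compound plus 3 SD (cut at about 30% in these data); inactive = the rest.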

(Lyso)-N-acylphosphatidylethanolamine lipase (Mus musculus), sequence (Q8VD66 whole entry, looked up): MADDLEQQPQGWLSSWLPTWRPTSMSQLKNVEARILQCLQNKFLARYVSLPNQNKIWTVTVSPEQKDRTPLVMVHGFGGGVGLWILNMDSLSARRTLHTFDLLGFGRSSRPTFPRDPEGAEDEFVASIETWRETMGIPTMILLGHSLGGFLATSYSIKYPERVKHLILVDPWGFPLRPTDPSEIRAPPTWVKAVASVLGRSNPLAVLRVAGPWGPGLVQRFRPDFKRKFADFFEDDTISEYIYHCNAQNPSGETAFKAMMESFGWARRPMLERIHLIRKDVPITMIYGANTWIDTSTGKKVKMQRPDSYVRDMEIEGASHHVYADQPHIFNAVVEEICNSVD

The assay concerns the target (Lyso)-N-acylphosphatidylethanolamine lipase (Mus musculus) (UniProt Q8VD66). The assay is described as follows: mouse ABHD4 hydrolase activity blockers – biochemical, fluorescence polarization, primary screen (AID 720543).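 Note: 0% = plate median of compound wells and 100% = S159A mutant with DMSO.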 Particulars: purified mABHD4, FP-Rh probe fluorescence polarization; at 8.92 µM; active compounds read high. In outline:
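System: mouse ABHD4 enzyme, wild type / Medium: HEPES pH 7.0, NaCl, Pluronic buffer / Reagent: FP-Rh activity-based fluorescent probe / Control set: S159A mutant high control, sample median low control / Detection: fluorescence polarization with parallel and perpendicular emission, 525/598 nm / Schedule: 45 min + 60 min at 25 °C / Compound dosing: 8.92 µM, single dose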
(In general: Fluorescence polarisation rises when a labelled molecule tumbles more slowly, as on binding a larger partner.)
One may read the inhibition as the relative decrease from the control value, in per cent. Take `CCN1CCN(C(=O)CN(C)S(=O)(=O)c2ccc3ccccc3c2)CC1`: the inhibition was 4.18%.
The figure for `CC(c1c[nH]c2ccccc12)c1c(-c2ccccc2)n(C)c2ccccc12` (configuration not stated) is -21.7%; for `C=C1c2c(Cl)ccc(O)c2C(O)=C2C(=O)[C@]3(O)C(O)=C(C(N)=O)C(=O)[C@@H](N(C)C)[C@@H]3[C@@H](O)C12` (some centres not stated) it is 69.7% (active); for `CCOC(=O)C1CCN(C(=O)C(C)(C)NC(=O)Nc2ccccc2Cl)CC1` it is -3.65%.
Turning to `Fc1ccc2nc(COCc3nc4ccc(F)cc4[nH]3)[nH]c2c1`, the inhibition is -7.17%.
As to `CC(C)(C)C(=O)OCc1nc(-c2ccc(O)c(O)c2)cs1`, the inhibition is 39.5% (active).
For the compound `Cn1c(SCC(=O)N/N=C/c2ccc(O)c(O)c2)nc2ccccc21`, the inhibition is 30.7% (active).
As for `Cc1cc2nc3c(=O)[nH]c(=O)nc-3n(C[C@H](O)[C@H](O)[C@H](O)CO)c2cc1C`, the inhibition is 15.4%.
As for `CC(C)c1ccc(CC(=O)N2CCC2(C)C(=O)NS(=O)(=O)c2ccc(C(C)(C)C)cc2)cc1` (configuration not stated), the inhibition is 59% (active).
As for `COCCNC(=O)c1cc2c(Br)ccc(Br)c2nc1N`, the figure is -4.62%; as for `C=C(C)C1CC23C(=O)C4(C(=O)c5ccccc5)C[C@@]5(C)CCC(CC2C1(C)C)(C4=O)C35OC` (some centres not stated), -1.09%; as for `O=C1CCC([N+](=O)[O-])C(c2ccccc2Br)N1` (configuration not stated), -0.46%.
As for `CCC(=O)c1c(CC)c2n3c1=CC[C@H]3CC(Br)C=2` (some centres not stated), the figure is 3.54%; as for `CCOc1[nH]n(-c2ccc(Cl)cc2)c(=O)c1C=Nc1ccc(O)cc1`, 37.3% (active); as for `COc1ccc(OC)c(NC(=O)c2ccc3c(c2)C(=O)N(c2ccc(OC(C)=O)cc2)C3=O)c1`, 3.91%.
On to `COCCCNC(NC(=O)c1ccc(C)cc1)C(Cl)(Cl)Cl` (configuration not stated), for which the inhibition was -5.04%.
As to `COC(=O)c1cccc(Cn2ccc3ccc(-c4ccc5ccn(C(=O)C6CCCCC6)c5c4)cc32)c1`, the inhibition was 3.18%.
`Cc1cccnc1C(NC(=O)C1CCN(Cc2ccc(Cl)c(Cl)c2)CC1)c1ccc(Cl)cc1` (configuration not stated): the inhibition was -1.83%.
As to `COC(=O)C1CCCCN1C(=O)c1ccc(OC2CCN(C(C)=O)CC2)c(OC)c1` (configuration not stated), the inhibition is -4.35%.
Turning to `COC(=O)c1cc2c(c3c4cc(F)ccc4n(S(=O)(=O)c4ccccc4)c13)C(=O)N(Cc1ccccc1OC)C2`, the inhibition was -11.3%.
As for `O=C(Nc1ccc(Br)cc1)OCCN1C(=O)CCC12CCC(c1ccccc1)CC2` (configuration not stated), the figure is 0.58%; as for `O=c1c2ccccc2ccc2ccc(P(=O)(O)O)cc12`, 12%.
Regarding `CC(C)(C)c1ccc(S(=O)(=O)NC(=O)C2(C)CCN2C(=O)CC2CC2)cc1` (configuration not stated), the inhibition was -2.61%.
With `CCCOc1cccc(C(=O)Nc2nnn(CCC)n2)c1`, the inhibition is 7.16%.
The figure for `O=C1[C@@H](c2ccccc2)[C@@H](c2ccccc2)N1c1ccccc1` is -3.86%; for `O=C(NNC(=S)Nc1ccccc1)c1cccc(S(=O)(=O)N2CCOCC2)c1` it is 1.73%; for `CCOc1ccc2nc(Nc3nc4ccc(NC(C)=O)cc4s3)sc2c1` it is 35.1% (active).
The figure for `CC12C(=O)N(n3cnnc3)C(=O)C1C1C=CC2C1` (configuration not stated) is -1.34%; for `CC(C)c1ccc(NC(=S)NC2CC3C=CC2C3)cc1` (configuration not stated) it is -0.07%.
Regarding `CC(C)(C)c1ccc(C(=O)Nc2cc(Cl)c(Br)cc2C(=O)O)cc1`, the inhibition is -156%.
As for `Cc1ccc(Nc2ccccc2N)cc1`, the figure is 28.9%.
For `CCCC(=O)N1c2ccc(-c3csc(N)n3)cc2CC1C` (configuration not stated), the inhibition is 6.5%.
The figure for `NC1=CC(=O)C(=O)c2cccnc21` is 59.2% (active); for `CCN(CC)C(=O)CC[C@H]1CC[C@]2(CCCN(Cc3ccc(Cl)cc3)C2)O1` it is -3.65%.
As for `Cc1cc2nc3c(=O)n(Cc4ccccc4)c(=O)[nH]c3nc2cc1N`, the inhibition was 56.4% (active).
As for `Cc1ccc(S/C(=N\S(=O)(=O)c2ccc(Cl)cc2)c2ccccc2)cc1`, the figure is 7.36%; as for `O=C(NCc1cccs1)C1CCCN(S(=O)(=O)c2ccc([N+](=O)[O-])cc2)C1` (configuration not stated), 4.68%.
The figure for `CN1c2ccc(C=O)c3c(C=O)ccc(c23)N(C)C1(C)C` is 64.5% (active); for `CC(=O)C1=C(C)NC(=O)NC1c1cc(Br)ccc1OCC#N` (configuration not stated) it is 4.75%; for `CCOc1ccc(/C(O)=C2\C(=O)C(=O)N(c3ccc(OC)cc3)C2c2ccccc2[N+](=O)[O-])cc1` (configuration not stated) it is 5.37%.
The figure for `CC1CN(/C=C/C(=O)C(F)(F)F)CC(C)O1` (configuration not stated) is -3.37%.
`COC(CNC(=O)[C@H](Cc1ccccc1)NC1(C(=O)NC2CCCCC2)CCCCC1)OC`: the inhibition is 3.57%.
Consider `COC(=O)C1CN(CC(C)C)CCS(=O)(=O)N1Cc1ccc(F)cc1` (configuration not stated), for which the inhibition was 0.68%.
`O=C(Nc1cc(S(=O)(=O)Nc2ccc(Cl)cc2)ccc1O)c1ccc(F)cc1F`: the inhibition was -6.3%.
On to `N#Cc1ccc(OC[C@@H](O)CN2CCC(C(O)(c3ccccc3)c3ccccc3)CC2)c(F)c1`, for which the inhibition was 3.13%.
Regarding `CC(=O)N(c1ccc2oc(=O)sc2c1)S(=O)(=O)c1ccc(C)cc1`, the inhibition was 7.97%.
As for `Cc1cc(NS(=O)(=O)c2ccc(NC(=O)CSc3nnc(-c4ccc(C(C)(C)C)cc4)n3Cc3ccco3)cc2)nc(C)n1`, the figure is -7.09%; as for `O=c1[nH]c2ccccc2n2c(-c3ccccc3)nnc12`, 43.1% (active); as for `CNc1[nH]ncc1[N+](=O)[O-]`, 7.62%.
Consider `Cc1ccc(OCCOCCOc2ccc(Br)cc2/C=N\NC(=O)c2ccncc2)cc1`, for which the inhibition is -84.8%.
Consider `CCOCCOCCC(C(=O)O)P(=O)(c1ccccc1)c1ccccc1` (configuration not stated), for which the inhibition is 4.54%.
As to `COC(=O)c1[nH]c2ccc(Br)cc2c1NC(=O)Oc1ccccc1`, the inhibition is -1.15%.
The figure for `O=C(CCS(=O)(=O)c1ccccc1)Nc1ccc(Cl)c(Cl)c1` is -9.05%; for `Cc1ccccc1N1CCN(Cc2nc(Cc3ccccc3F)no2)CC1` it is -7.9%; for `CC(NC(=O)C1CCCN(S(=O)(=O)c2ccc(-n3cnnn3)cc2)C1)c1ccc(F)cc1` (configuration not stated) it is -0.78%.
For the compound `Cc1ccc(NC(=O)Cc2nc(COC(=O)C(C)NS(=O)(=O)c3ccc(C)cc3)cs2)cc1` (configuration not stated), the inhibition was 30% (active).
As for `C=CCN(Cc1ccc2c(c1)OCO2)C(C#CC1CC1)C(C)(C)C` (configuration not stated), the figure is 7.34%; as for `Cc1ccccc1CN1CCCCC(NC(=O)Nc2ccccc2F)C1=O` (configuration not stated), 3.77%.
The figure for `COc1ccc([C@H]2OC(=O)C[C@H]2C(=O)N2CCN(c3ccccc3F)CC2)cc1OC` is 0.9%; for `COc1ccccc1NC(=O)CCC(=O)OC(C)C(=O)c1ccccc1` (configuration not stated) it is 4.06%.
Take `C[C@H](C(=O)N(C)c1ccccc1)[C@@H](O)c1ccc(Cl)cc1`: the inhibition was 0.42%.
For `COc1ccc(Br)cc1CN(C)CC(=O)Nc1cc(Cl)cc(Cl)c1`, the inhibition is 6.47%.
For the compound `COc1ccc(C2Nc3ccccc3C(=O)N2Cc2cccs2)cc1COc1c(C)cccc1C` (configuration not stated), the inhibition was -15.8%.
Regarding `CC1CCN(c2ccc(C(=O)Nc3nnc(C4CC4)s3)cc2[N+](=O)[O-])CC1`, the inhibition was 2.94%.
Turning to `COc1cccc2c1C(=O)c1c(O)c3c(c(O)c1C2=O)CC(O)(C(C)=NNC(=O)c1ccc(Cl)c(Cl)c1)CC3OC1CC(N)C(O)C(C)O1` (configuration not stated), the inhibition was 67.4% (active).
As to `C/C(=N/N1CCN(Cc2cccc3ccccc23)CC1)c1cccnc1`, the inhibition is -2.15%.
The figure for `O=C(NCc1ccco1)C1CCCN(S(=O)(=O)c2cccc3nonc23)C1` (configuration not stated) is 5.79%.
Take `CSc1nc2sc3c(c2c(=O)[nH]1)CCc1ccccc1-3`: the inhibition was 4.16%.
For the compound `CC(=O)Nc1ccc(NC(=O)CSC2=NS(=O)(=O)c3ccccc3N2)cc1`, the inhibition was 0.67%.
For `OCCNc1nc(Nc2ccc(Cl)c(Cl)c2)nc2ccccc12`, the inhibition was 39.5% (active).
With `O=[N+]([O-])/C=C/c1ccc2c(ccn2Cc2ccccc2)c1`, the inhibition was -15%.
As to `COCCn1c(N)c(NCc2ccccc2)c(=O)[nH]c1=O`, the inhibition was 7.29%.
Take `O=C1CC(c2ccc3c(c2)OCO3)N=C2N(CC3CC3)C/C(=C/c3ccccc3)N12` (configuration not stated): the inhibition is 5.86%.
The figure for `Cc1[nH]nc2c1C(c1ccc(Br)cc1)NC2=O` (configuration not stated) is 7.99%; for `CC(=O)Oc1ccc(N(C(C)=O)S(=O)(=O)c2ccc3ccccc3c2)cc1Br` it is 32.3% (active).
As for `CN(C1CCS(=O)(=O)C1)S(=O)(=O)c1ccc2ccccc2c1` (configuration not stated), the figure is 3.99%.
Consider `O=C1c2ccccc2C(=O)C1C(=O)C1CC1`, for which the inhibition is 10.5%.
With `Oc1ccc(CNc2ccccc2O)cc1`, the inhibition was 37.8% (active).
Turning to `CC(C)(C)NC(=O)C(c1cccnc1)N(C(=O)c1cnco1)c1ccc(C(C)(C)C)cc1` (configuration not stated), the inhibition was -5.63%.
As to `CCOC(=O)C1CCN(C(=O)C(C)(C)NC(=O)Nc2ccc(F)c(F)c2)CC1`, the inhibition is -6.47%.
Turning to `Nc1ccc2nc3c(=O)[nH]c(=S)[nH]c3nc2c1`, the inhibition is 53.6% (active).
As for `COC(=O)c1ccc(CN(c2ccccc2OC)S(=O)(=O)c2cccs2)o1`, the figure is 4.33%; as for `CC(C)(C)NC(=O)NC(=O)COC(=O)Cn1c(C(F)(F)F)nc2ccccc21`, 1.11%.
Turning to `O=[N+]([O-])c1cc(Br)c(O)c(/C=N/Nc2nc3ccccc3s2)c1`, the inhibition was 38.8% (active).
Turning to `COC(=O)C1=C(C)N(Cc2ccc(C(F)(F)F)cc2)C(=NCc2ccccc2)NC1c1ccccc1C(F)(F)F` (configuration not stated), the inhibition was 6.99%.
Consider `COc1ccc(-n2c(SCC(=O)NC3CCCC3)nnc2-c2ccncc2)cc1`, for which the inhibition is 3.8%.
For the compound `COc1ccc(Cc2nc3ccc(C(=O)N4CCC(N(C)C)C4)cc3o2)cc1` (configuration not stated), the inhibition was -2.59%.
